Screening results as filed in PubChem BioAssay.
Only some compounds are listed: those with a hit (about 2.7% of all), similar ones and a draw of the others.
pPAFAH inh: inhibitors of human plasma PAF acetylhydrolase (pPAFAH) | Q13093 | recombinant pPAFAH, FP-rhodamine probe fluorescence polarization | inhibition, % at 3.39 µM | 330,000 compounds, 1.5% hits | AID 463082;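 active = inhibition above the mean inhibition across the screen plus 3 SD, cut at about 25% in these data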;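 note: inhibitors block binding of the rhodamine activity-based probe so polarization drops; 0% = enzyme with DMSO and 100% = wells lacking pPAFAH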
Target sequence (Q13093 whole entry, looked up): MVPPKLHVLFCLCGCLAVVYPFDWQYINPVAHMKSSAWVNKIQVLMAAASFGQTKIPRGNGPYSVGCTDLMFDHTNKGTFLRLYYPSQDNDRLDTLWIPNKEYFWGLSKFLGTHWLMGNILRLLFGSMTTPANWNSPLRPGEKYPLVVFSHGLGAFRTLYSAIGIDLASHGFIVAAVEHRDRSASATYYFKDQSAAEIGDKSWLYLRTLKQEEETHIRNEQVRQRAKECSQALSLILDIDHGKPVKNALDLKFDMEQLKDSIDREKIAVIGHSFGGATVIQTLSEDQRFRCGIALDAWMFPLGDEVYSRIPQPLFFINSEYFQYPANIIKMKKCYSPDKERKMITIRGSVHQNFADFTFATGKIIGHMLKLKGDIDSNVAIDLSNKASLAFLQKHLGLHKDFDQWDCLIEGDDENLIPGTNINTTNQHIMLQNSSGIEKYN
ARFGAP1 inh: inhibits rat ARF GTPase activating protein 1; Q62848; Arfgap1-stimulated ARF1 GTP hydrolysis, GDP FP detection; inhibition, % at 16.5 µM; 360,000 compounds, 0.26% hits;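 active = inhibition above a per-plate limit, mean inhibition of low control wells plus 3 SD, cut at about 25% in these data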;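 note: 0% = DMSO wells with enzyme and 100% = wells lacking Arfgap1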
Target sequence (Q62848 1-136 limits assumed): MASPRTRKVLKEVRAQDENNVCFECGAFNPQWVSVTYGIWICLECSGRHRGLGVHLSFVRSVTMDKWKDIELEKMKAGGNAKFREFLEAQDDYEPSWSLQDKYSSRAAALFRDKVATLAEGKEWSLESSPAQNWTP
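system = rat Arfgap1 catalytic domain, aa 1-136 | technique = FP, GDP Alexa 633 tracer displaced from anti-GDP antibody, 620/688 nm | compound = one concentration, 16.5 µM, DMSO 1.26% | medium = HEPES-based buffer, pH 7.5 | timing = compound-enzyme preincubation 20 min, reaction 120 min, detection 60 min, 25 °C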
PAFAH1B3 FP inh: PAFAH1B3 (human) inhibition | Q15102 | recombinant PAFAH1B3, FP-rhodamine probe, fluorescence polarization | inhibition, % at 3.39 µM | 340,000 compounds, 0.28% hits;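 active = inhibition above the screen-wide average of all tested compounds plus 3 SD, cut at about 25% in these data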;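 note: 0% = enzyme with DMSO only and 100% = wells lacking PAFAH1B3 protein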
ASAP1 GAP inh: inhibitors of human ASAP1 ArfGAP activity | inhibition, % at 16.5 µM | AID 624377 | 360,000 compounds, 0.19% hits | Q9ULH1 | ASAP1-stimulated ARF1 GTP hydrolysis, GDP FP detection; in the data active = inhibition above about 25%;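 note: 0% = vehicle with enzyme and substrate and 100% = no enzyme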
PAFAH1B2 FP inh: PAFAH1B2 (human) inhibition. P68402. recombinant PAFAH1B2, FP-rhodamine activity probe, fluorescence polarization. inhibition, % at 3.39 µM. 340,000 compounds, 1.2% hits. AID 492953;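 active = inhibition above the mean of all tested compounds plus 3 SD, cut at about 24% in these data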;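 note: 0% = enzyme with DMSO and 100% = wells lacking PAFAH1B2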
PAFAH2 inh: PAFAH2 (human) inhibition; inhibition, % at 3.39 µM; recombinant PAFAH2, FP-rhodamine activity probe, fluorescence polarization; Q99487; AID 492956; 340,000 compounds, 0.99% hits;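 active = inhibition above the mean over all tested compounds plus 3 SD, cut at about 30% in these data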;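 note: inhibitors block probe labeling of enzyme so polarization drops; 0% = enzyme with DMSO and 100% = wells lacking PAFAH2 protein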
An asterisk follows results filed as active; . = not tested or not shown.

SMILES | pPAFAH inh | ARFGAP1 inh | PAFAH1B3 FP inh | ASAP1 GAP inh | PAFAH1B2 FP inh | PAFAH2 inh
S=c1[nH]nc(CSCCOc2ccc(Cl)cc2Cl)o1 | 7.9 | -4.8 | 4.5 | -4.7 | 33.8* | 3.9
COc1cc(NS(=O)(=O)c2ccc3[nH]c(=O)oc3c2)cc(OC)c1 | 3.8 | -6.9 | . | -1.9 | . | .
CCS(=O)(=O)c1ccc(O)c(NC(=O)COc2ccc(Br)cc2)c1 | 5.4 | 8.0 | 3.3 | 14.1 | 33.9* | 79.9*
COc1cccc(Nc2ccc(C(=O)O)cc2N)c1 | 24.9* | -5.0 | 6.0 | 7.0 | 3.0 | -2.2
Cc1cc(=O)oc2c3c(cc(OCC(=O)NCc4cccnc4)c12)OC(C)(C)CC3 | 12.6 | 9.4 | 8.3 | 6.0 | 7.9 | 20.2
O=C(COc1ccc(S(=O)(=O)Nc2ccccc2)cc1)NCc1ccncc1 | 27.2* | -5.1 | 4.6 | 2.4 | 4.6 | 6.7
CCN(CC)c1ccc(NC(=O)CSc2ccsc2[N+](=O)[O-])c(C)c1 | 28.1* | 1.2 | 8.1 | 4.1 | 0.0 | 9.8
Cc1[nH]c2c(ccc3cccnc32)c1C | 2.9 | -2.5 | -7.7 | -0.7 | -4.7 | 3.4
CC(C)C[C@H](NS(=O)(=O)c1ccc(F)cc1F)C(=O)N1CCC[C@H]1C(=O)NCc1ccccc1 | . | 8.4 | . | 1.5 | . | .
Cc1ccccc1Cn1cc(NC(=O)c2cc(C3CC3)on2)cn1 | -0.2 | -1.8 | 3.4 | 2.1 | 4.3 | -1.2
COc1ccc(C(=O)N2CCC[C@@H]2C(=O)N2CCC[C@@H]2C(=O)NCc2ccccc2)cc1F | . | -9.7 | . | -12.9 | . | .
COc1ccc(/C(N)=N/OC(=O)CSc2ccc(C)cc2)cc1OC | 4.7 | 2.7 | 1.0 | 5.3 | 63.5* | 4.6
CN(C)S(=O)(=O)N1C(=O)c2ccccc2C1=O | -1.1 | -11.8 | 2.5 | -6.2 | 2.2 | 12.9
N#Cc1c(N)sc(=S)c2c1CCCCC2 | 29.1* | -10.0 | 23.3 | -7.6 | 16.7 | 44.8*
O=c1cc(-c2ccccc2)nc2cc(-c3ccco3)[nH]n12 | 27.1* | -4.9 | 3.2 | -10.6 | 0.8 | -7.4
CCCCc1c(-c2ccccc2OC)ncn1C1CCCCC1 | . | -1.6 | . | -7.7 | . | .
CCNC(=O)COC(=O)c1cc(-c2ccco2)nc2ccccc12 | 23.7 | 1.3 | 7.0 | 6.8 | -0.3 | 3.5
O=c1[nH]c(NCCO)nc2c1C1(CCCC1)Cc1ccccc1-2 | 1.0 | -0.3 | 10.3 | -5.8 | 34.1* | -8.6
CC(NC(=O)COC(=O)Cc1ccc(-c2ccccc2)cc1)c1ccccc1 (stereo not given) | 9.3 | -4.0 | 6.7 | 4.7 | 4.3 | 6.4
Cc1oc2ccc(OCc3ccc(F)cc3)cc2c1C(=O)O | -2.1 | 0.5 | -4.4 | 4.1 | 24.5* | -1.6
COC(=O)c1cc2c(c3c4cc(OC)ccc4n(S(=O)(=O)c4cccc(C)c4)c13)C(=O)N(Cc1ccc(C(F)(F)F)cc1)C2 | . | 2.2 | . | -8.7 | . | .
Cc1ccc(S(=O)(=O)NCC2CCN(C(=O)C(=O)c3cccs3)CC2)cc1 | . | 1.2 | . | 13.7 | . | .
COCc1nc(-c2ccc(-c3ccccc3)nc2OC)no1 | 26.1* | 4.9 | 0.6 | -8.9 | 0.1 | -2.8
CC(C)(C)CN1C(=O)C(=O)NC[C@@H]1CC1CCCCC1 | . | 10.0 | . | 5.2 | . | .
Cc1snc(S(=O)(=O)/C(C#N)=N/Nc2cccc(C(F)(F)F)c2)c1C#N | 14.2 | . | 13.0 | . | -1.7 | 3.4
SMILES | pPAFAH inh | ARFGAP1 inh | PAFAH1B3 FP inh | ASAP1 GAP inh | PAFAH1B2 FP inh | PAFAH2 inh
O=Cc1c(NCCN2CCCC2)c2ccccc2[nH]c1=O | 9.4 | 0.8 | 2.1 | -3.4 | -1.8 | -0.5
Cc1ccc(C)c(NC(=O)CSc2ccc(S(=O)(=O)N3CCCC3)cn2)c1 | 8.6 | -7.5 | 13.8 | -8.5 | 9.3 | 2.7
COc1cc(OC)c(C(=O)OCC(=O)Nc2cccc(S(=O)(=O)NC3=NCCCCC3)c2)cc1OC | . | -6.8 | -2.4 | 1.1 | 1.9 | 14.1
COc1ccc(C2CC(c3ccccc3)=NN2C(=O)COC(=O)c2cccnc2Cl)cc1 (stereo not given) | -5.6 | 5.5 | -0.8 | -1.9 | 2.6 | 2.1
Cc1ccc(NS(=O)(=O)c2ccc(NC(=O)c3ccccc3C(=O)O)cc2)c(C)c1 | 33.6* | -6.2 | 4.2 | 0.8 | 10.7 | 4.2
CC(C)c1[nH]nc2c1C(c1ccc3c(c1)OCO3)NC2=O (stereo not given) | . | 17.8 | . | -4.7 | . | .
C[C@H]1CN([C@@H](C)CO)C(=O)CCCn2cc(nn2)CO[C@@H]1CN(C)C(=O)c1ccccc1 | . | -2.1 | . | -7.7 | . | .
COc1ccc(CCN(C)C(=O)c2ccc(S(=O)(=O)Nc3ccccc3C)cc2)cc1OC | 25.3* | -0.2 | . | 1.5 | . | .
CN(C)c1nc(Cl)nc2c1nc(Cl)n2C1CCCCO1 (stereo not given) | . | -4.1 | 5.3 | 10.9 | 3.1 | 2.8
Brc1cc2c(cc1/C=N/Nc1nc3ccccc3s1)OCO2 | -3.0 | -7.3 | 8.8 | -10.4 | 5.8 | 2.5
Cc1ccc(C(=O)N2CCCC(CCC(=O)N3CCN(c4ccccn4)CC3)C2)s1 (stereo not given) | 30.2* | 9.9 | 3.2 | 0.4 | 1.4 | 7.0
CSCCC(NS(=O)(=O)c1cccc(C(F)(F)F)c1)C(=O)Nc1ccccc1N1CCCC1 (stereo not given) | 10.1 | -7.2 | 2.6 | -6.4 | 26.3* | 6.2
CCn1cnc2cc(NCc3ccncc3)ccc21 | -8.2 | 1.4 | 5.2 | 2.3 | -0.6 | -0.7
Oc1ccc(O)c(/C(=N/Nc2ccccc2)c2ccccc2)c1 | 43.9* | . | . | . | . | .
Cc1cccc(OCC(=O)Nc2ccc(N3CCCC3)cc2)c1C | 30.1* | -0.8 | 6.2 | 8.5 | 4.7 | 11.4
Cc1nc(NS(=O)(=O)c2ccccc2)sc1NC(=O)Nc1ccc(Cl)cc1 | 33.7* | -4.2 | 8.1 | 5.2 | 4.4 | 4.6
O=C(O)/C=C\C(=O)Nc1ccc(N2CCN(c3cccc(Cl)c3)CC2)cc1 | 15.1 | -7.2 | -3.0 | -2.7 | 0.4 | 2.5
O=C(CNCCC1=CCCCC1)Nc1ccc(N2CCCCCC2)cc1 | 32.2* | 5.7 | -1.5 | -5.8 | 8.2 | 10.7
COC(=O)CC1N(S(=O)(=O)c2ccc(C)cc2)c2ccccc2C1(C(=O)OC)C(=O)OC (stereo not given) | . | -1.4 | . | -3.2 | . | .
CCOCC(O)CSCc1ccc(Cl)cc1 (stereo not given) | 1.8 | -1.2 | -1.1 | -8.8 | 25.6* | 2.9
Cc1ccc(S(=O)(=O)Nc2nc3ccccc3nc2NCc2ccco2)cc1 | 15.4 | -5.5 | 25.7* | 6.3 | 29.5* | 33.9*
COc1ccc(/C(N)=N/OC(=O)Cc2cccs2)cc1OC | 14.1 | -4.3 | 9.1 | -7.4 | -3.5 | -1.1
O=C(O)C/C(=C\c1cc2c(cc1Br)OCO2)c1nc2ccccc2s1 | 2.8 | -7.7 | -2.3 | 3.2 | 73.2* | 8.5
